Experiments:
[1] = target: Voltage-gated inwardly rectifying potassium channel KCNH2 (Homo sapiens, UniProt Q12809); experiment: Displacement of [3H]-astemizole from human ERG up to 10 uM
Outline: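 hERG channel binding assay run by a contract lab; compound tested up to 10 μM.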

[2] = system: Salmonella typhimurium; experiment: Mutagenicity in Salmonella typhimurium TA100 in presence of rat liver S9 fraction by Ames test; format: toxicity, organism-based; settings: salmonella enterica subsp. enterica serovar typhimurium
[3] = system: Salmonella typhimurium; experiment: Mutagenicity in Salmonella typhimurium TA100 in absence of rat liver S9 fraction by Ames test; format: toxicity, organism-based; settings: salmonella enterica subsp. enterica serovar typhimurium
[4] = system: Salmonella typhimurium; experiment: Mutagenicity in Salmonella typhimurium TA1535 in presence of rat liver S9 fraction by Ames test; format: toxicity, organism-based; settings: salmonella enterica subsp. enterica serovar typhimurium
[5] = target: Adrenergic receptor alpha-1 (Rattus norvegicus) (UniProt P15823+P23944+P43140); experiment: Binding affinity to rat alpha1 receptor at 10 uM after 60 mins by scintillation counting analysis relative to control; format: protein assay
[6] = species on record: Homo sapiens; experiment: Binding affinity to bombesin receptor (unknown origin) at 10 uM relative to control
[7] = target: Beta-2 adrenergic receptor (Homo sapiens) (UniProt P07550); experiment: Binding affinity to recombinant human beta 2 adrenoceptor at 10 uM after 120 mins by scintillation counting analysis relative to control
[8] = target: Calcitonin gene-related peptide type 1 receptor (Homo sapiens) (UniProt Q16602); experiment: Binding affinity to recombinant human CGRP at 10 uM after 90 mins by scintillation counting analysis relative to control
[9] = target: Cholecystokinin receptor type A (Homo sapiens) (UniProt P32238); experiment: Binding affinity to recombinant human CCK1 at 10 uM after 60 mins by scintillation counting analysis relative to control
[10] = target: D(1A) dopamine receptor (Homo sapiens) (UniProt P21728); experiment: Binding affinity to recombinant human dopamine receptor D1 at 10 uM after 60 mins by scintillation counting analysis relative to control
[11] = target: D(1B) dopamine receptor (Homo sapiens) (UniProt P21918); experiment: Binding affinity to recombinant human dopamine receptor D5 at 10 uM after 60 mins by scintillation counting analysis relative to control
[12] = target: Platelet-derived growth factor receptor (Mus musculus) (UniProt P05622+P26618); experiment: Binding affinity to mouse PDGFR at 10 uM after 180 mins by scintillation counting analysis relative to control; format: protein-complex assay
[13] = target: C-C chemokine receptor type 1 (Homo sapiens) (UniProt P32246); experiment: Binding affinity to recombinant human CCR1 receptor at 10 uM after 120 mins by scintillation counting analysis relative to control
[14] = target: Histamine H1 receptor (Homo sapiens) (UniProt P35367); experiment: Binding affinity to recombinant human histamine H1 receptor at 10 uM after 60 mins by scintillation counting analysis relative to control
[15] = target: Melatonin receptor type 1A (Homo sapiens) (UniProt P48039); experiment: Binding affinity to recombinant human MT1 receptor at 10 uM after 240 mins by scintillation counting analysis relative to control
[16] = target: Muscarinic acetylcholine receptor M2 (Homo sapiens) (UniProt P08172); experiment: Binding affinity to muscarinic M2 receptor (unknown origin)
[17] = target: Muscarinic acetylcholine receptor M5 (Homo sapiens) (UniProt P08912); experiment: Binding affinity to recombinant human muscarinic M5 receptor at 10 uM after 60 mins by scintillation counting analysis relative to control
[18] = target: Neuromedin-K receptor (Homo sapiens) (UniProt P29371); experiment: Binding affinity to recombinant human NK3 receptor at 10 uM after 120 mins by scintillation counting analysis relative to control
[19] = target: Neuropeptide Y receptor type 2 (Homo sapiens) (UniProt P49146); experiment: Binding affinity to human Y2 receptor at 10 uM after 60 mins by scintillation counting analysis relative to control
[20] = species on record: Homo sapiens; experiment: Binding affinity to phencyclidine receptor (unknown origin) at 10 uM relative to control
[21] = target: 5-hydroxytryptamine receptor 2C (Homo sapiens) (UniProt P28335); experiment: Binding affinity to recombinant human 5-HT2C receptor at 10 uM after 60 mins by scintillation counting analysis relative to control
[22] = target: 5-hydroxytryptamine receptor 5A (Homo sapiens) (UniProt P47898); experiment: Binding affinity to recombinant human 5-HT5A receptor at 10 uM after 120 mins by scintillation counting analysis relative to control
[23] = target: Sodium-dependent noradrenaline transporter (Homo sapiens) (UniProt P23975); experiment: Binding affinity to norepinephrine transporter (unknown origin) at 10 uM relative to control
[24] = target: Secretory phospholipase A2 receptor (Homo sapiens) (UniProt Q13018); experiment: Binding affinity to recombinant human sPLA2 receptor at 10 uM after 20 mins by spectrophotometric analysis relative to control
[25] = target: Polyunsaturated fatty acid 5-lipoxygenase (Homo sapiens) (UniProt P09917); experiment: Binding affinity to recombinant human 5-LOX at 10 uM after 90 mins by fluorescence assay relative to control
[26] = target: cGMP-inhibited 3',5'-cyclic phosphodiesterase 3A (Homo sapiens) (UniProt Q14432); experiment: Binding affinity to recombinant human PDE3A at 10 uM after 20 mins by scintillation counting analysis relative to control
[27] = target: 3',5'-cyclic-AMP phosphodiesterase 4D (Homo sapiens) (UniProt Q08499); experiment: Binding affinity to recombinant human PDE4D2 at 10 uM after 20 mins by scintillation counting analysis relative to control
[28] = target: cGMP-specific 3',5'-cyclic phosphodiesterase (Homo sapiens) (UniProt O76074); experiment: Binding affinity to human PDE5 at 10 uM after 60 mins by scintillation counting analysis relative to control
[29] = target: Angiotensin-converting enzyme (Homo sapiens) (UniProt P12821); experiment: Binding affinity to ACE (unknown origin) at 10 uM relative to control
[30] = target: Endothelin-converting enzyme 1 (Homo sapiens) (UniProt P42892); experiment: Binding affinity to ECE-1 (unknown origin) at 10 uM relative to control
[31] = species on record: Homo sapiens; experiment: Binding affinity to elastase (unknown origin) at 10 uM relative to control
[32] = target: Interstitial collagenase (Homo sapiens) (UniProt P03956); experiment: Binding affinity to human MMP1 at 10 uM after 20 mins by fluorescence assay relative to control
[33] = target: Proto-oncogene tyrosine-protein kinase Src (Homo sapiens) (UniProt P12931); experiment: Binding affinity to recombinant human Src at 10 uM after 10 mins by LANCE assay relative to control
[34] = target: MAO-B (amine oxidase [flavin-containing] B) (Homo sapiens, UniProt P27338); experiment: Binding affinity to recombinant human MAO-B at 10 uM after 60 mins by luminescence analysis relative to control; settings: read-out: Activity
[35] = target: Centromere-associated protein E (Homo sapiens) (UniProt Q02224); experiment: Binding affinity to recombinant human CENPE at 10 uM after 30 mins by spectrophotometric analysis relative to control
[36] = target: Histone deacetylase 4 (Homo sapiens) (UniProt P56524); experiment: Binding affinity to recombinant human HDAC4 at 10 uM after 30 mins by fluorescence analysis relative to control

Sequence of cGMP-inhibited 3',5'-cyclic phosphodiesterase 3A (Homo sapiens) (Q14432 whole entry): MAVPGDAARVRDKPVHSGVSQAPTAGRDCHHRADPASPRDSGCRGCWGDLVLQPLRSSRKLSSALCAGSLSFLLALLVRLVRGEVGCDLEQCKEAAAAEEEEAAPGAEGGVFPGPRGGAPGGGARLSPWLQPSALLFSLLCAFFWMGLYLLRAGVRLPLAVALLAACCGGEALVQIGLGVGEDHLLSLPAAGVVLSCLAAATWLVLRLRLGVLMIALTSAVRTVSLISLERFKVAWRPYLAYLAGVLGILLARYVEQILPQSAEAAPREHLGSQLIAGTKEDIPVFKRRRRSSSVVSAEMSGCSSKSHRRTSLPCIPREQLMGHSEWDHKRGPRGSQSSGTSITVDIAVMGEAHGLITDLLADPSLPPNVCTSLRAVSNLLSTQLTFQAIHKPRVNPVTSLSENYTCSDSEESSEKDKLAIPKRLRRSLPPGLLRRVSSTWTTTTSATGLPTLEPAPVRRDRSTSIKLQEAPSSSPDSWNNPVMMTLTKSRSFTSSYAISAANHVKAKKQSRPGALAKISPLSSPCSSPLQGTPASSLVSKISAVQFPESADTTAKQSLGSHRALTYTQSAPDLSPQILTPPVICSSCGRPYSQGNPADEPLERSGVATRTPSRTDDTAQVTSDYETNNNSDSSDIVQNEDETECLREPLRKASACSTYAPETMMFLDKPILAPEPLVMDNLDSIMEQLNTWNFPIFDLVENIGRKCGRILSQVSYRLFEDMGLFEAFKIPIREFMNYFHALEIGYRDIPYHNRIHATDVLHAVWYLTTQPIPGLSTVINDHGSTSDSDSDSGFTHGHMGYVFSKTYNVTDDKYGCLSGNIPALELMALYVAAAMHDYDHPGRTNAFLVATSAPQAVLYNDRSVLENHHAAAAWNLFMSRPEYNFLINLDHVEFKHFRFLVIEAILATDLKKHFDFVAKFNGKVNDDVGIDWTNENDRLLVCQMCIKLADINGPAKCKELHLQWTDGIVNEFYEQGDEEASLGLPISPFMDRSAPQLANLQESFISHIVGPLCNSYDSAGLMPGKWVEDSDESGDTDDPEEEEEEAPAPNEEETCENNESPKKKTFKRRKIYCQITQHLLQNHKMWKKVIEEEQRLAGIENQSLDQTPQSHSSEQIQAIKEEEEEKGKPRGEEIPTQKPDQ
Sequence of MAO-B (amine oxidase [flavin-containing] B) (P27338 whole entry): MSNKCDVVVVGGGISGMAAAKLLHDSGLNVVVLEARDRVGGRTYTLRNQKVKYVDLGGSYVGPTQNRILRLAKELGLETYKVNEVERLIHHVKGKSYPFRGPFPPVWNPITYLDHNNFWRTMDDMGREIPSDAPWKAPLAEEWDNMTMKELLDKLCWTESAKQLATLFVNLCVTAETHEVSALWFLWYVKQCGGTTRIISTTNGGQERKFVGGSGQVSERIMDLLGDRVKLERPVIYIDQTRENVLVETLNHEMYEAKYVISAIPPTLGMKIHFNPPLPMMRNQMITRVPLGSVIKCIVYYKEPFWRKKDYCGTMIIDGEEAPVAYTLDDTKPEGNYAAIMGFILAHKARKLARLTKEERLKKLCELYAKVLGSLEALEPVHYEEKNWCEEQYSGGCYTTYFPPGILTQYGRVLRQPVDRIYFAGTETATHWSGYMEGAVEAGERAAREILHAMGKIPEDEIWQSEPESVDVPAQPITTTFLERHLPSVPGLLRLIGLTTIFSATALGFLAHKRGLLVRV
Sequence of D(1A) dopamine receptor (Homo sapiens) (P21728 whole entry): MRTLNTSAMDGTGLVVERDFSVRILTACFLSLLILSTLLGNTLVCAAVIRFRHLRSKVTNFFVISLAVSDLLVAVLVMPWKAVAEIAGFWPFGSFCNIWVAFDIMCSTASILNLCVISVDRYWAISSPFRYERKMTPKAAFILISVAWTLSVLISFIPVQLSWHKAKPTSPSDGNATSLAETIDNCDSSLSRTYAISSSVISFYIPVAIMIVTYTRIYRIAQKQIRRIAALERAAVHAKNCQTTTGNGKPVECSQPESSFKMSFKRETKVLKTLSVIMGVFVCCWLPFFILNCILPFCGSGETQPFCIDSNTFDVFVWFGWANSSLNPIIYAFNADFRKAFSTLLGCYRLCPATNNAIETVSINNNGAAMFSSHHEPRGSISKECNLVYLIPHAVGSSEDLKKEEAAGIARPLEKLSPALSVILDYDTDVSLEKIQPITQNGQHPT
Sequence of Angiotensin-converting enzyme (Homo sapiens) (P12821 whole entry): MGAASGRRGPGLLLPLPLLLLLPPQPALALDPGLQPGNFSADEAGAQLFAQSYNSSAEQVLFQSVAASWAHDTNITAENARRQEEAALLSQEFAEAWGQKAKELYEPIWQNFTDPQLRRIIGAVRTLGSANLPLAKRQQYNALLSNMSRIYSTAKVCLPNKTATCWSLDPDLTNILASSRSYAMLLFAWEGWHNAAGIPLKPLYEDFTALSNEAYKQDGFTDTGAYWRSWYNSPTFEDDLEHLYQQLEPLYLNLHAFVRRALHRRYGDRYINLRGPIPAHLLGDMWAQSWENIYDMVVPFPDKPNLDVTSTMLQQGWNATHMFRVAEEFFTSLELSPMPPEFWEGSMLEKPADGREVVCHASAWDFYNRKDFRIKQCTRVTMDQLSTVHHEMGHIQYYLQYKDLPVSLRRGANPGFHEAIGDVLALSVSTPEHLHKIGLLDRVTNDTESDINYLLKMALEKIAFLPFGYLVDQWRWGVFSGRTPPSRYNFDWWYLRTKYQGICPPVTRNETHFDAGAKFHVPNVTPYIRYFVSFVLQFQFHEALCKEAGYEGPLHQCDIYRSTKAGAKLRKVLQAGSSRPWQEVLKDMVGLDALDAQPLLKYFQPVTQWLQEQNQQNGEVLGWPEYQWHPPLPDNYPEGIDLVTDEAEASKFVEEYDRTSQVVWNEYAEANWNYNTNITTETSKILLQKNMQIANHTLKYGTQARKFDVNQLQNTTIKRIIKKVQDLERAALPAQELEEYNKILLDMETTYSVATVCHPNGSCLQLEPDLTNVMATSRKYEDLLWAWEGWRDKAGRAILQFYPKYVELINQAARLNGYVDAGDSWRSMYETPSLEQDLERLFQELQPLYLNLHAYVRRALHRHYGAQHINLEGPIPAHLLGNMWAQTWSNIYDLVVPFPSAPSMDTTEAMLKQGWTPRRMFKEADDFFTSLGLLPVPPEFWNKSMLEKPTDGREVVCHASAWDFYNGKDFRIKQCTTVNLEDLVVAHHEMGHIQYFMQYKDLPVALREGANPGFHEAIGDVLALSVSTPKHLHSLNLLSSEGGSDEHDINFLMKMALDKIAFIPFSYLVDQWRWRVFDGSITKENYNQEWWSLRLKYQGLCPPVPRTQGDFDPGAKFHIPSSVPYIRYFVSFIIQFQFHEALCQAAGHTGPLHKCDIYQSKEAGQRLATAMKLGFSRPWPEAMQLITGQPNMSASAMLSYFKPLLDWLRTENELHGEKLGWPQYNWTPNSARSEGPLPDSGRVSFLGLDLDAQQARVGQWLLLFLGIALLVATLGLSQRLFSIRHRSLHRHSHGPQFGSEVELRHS
Sequence of Sodium-dependent noradrenaline transporter (Homo sapiens) (P23975 whole entry): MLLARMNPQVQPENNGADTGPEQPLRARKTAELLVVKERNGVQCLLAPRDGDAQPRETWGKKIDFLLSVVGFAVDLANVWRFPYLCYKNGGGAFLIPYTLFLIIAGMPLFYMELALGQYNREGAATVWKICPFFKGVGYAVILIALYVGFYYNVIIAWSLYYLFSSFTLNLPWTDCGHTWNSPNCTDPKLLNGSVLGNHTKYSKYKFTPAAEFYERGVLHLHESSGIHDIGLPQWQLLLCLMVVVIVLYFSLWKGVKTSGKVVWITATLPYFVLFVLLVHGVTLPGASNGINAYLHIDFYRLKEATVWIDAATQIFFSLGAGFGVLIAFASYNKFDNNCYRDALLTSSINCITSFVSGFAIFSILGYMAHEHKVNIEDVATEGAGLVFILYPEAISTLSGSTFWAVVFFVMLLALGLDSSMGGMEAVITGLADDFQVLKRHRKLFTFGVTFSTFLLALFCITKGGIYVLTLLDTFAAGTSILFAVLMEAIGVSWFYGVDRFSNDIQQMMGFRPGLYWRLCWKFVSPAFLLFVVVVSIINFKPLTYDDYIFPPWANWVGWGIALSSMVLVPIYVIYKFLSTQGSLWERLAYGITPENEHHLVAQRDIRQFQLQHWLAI
Sequence of Cholecystokinin receptor type A (Homo sapiens) (P32238 whole entry): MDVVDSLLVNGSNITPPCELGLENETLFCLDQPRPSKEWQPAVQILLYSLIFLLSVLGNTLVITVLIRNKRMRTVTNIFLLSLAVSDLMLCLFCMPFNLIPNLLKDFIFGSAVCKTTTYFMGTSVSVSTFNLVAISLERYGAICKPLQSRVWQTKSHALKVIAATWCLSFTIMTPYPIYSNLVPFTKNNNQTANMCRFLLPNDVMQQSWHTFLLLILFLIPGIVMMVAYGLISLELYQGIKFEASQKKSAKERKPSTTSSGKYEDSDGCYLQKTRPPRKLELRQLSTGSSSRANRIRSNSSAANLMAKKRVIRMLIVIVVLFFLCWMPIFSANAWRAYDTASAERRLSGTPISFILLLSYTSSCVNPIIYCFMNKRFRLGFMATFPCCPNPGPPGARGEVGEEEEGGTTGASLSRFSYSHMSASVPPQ
Sequence of Neuropeptide Y receptor type 2 (Homo sapiens) (P49146 whole entry): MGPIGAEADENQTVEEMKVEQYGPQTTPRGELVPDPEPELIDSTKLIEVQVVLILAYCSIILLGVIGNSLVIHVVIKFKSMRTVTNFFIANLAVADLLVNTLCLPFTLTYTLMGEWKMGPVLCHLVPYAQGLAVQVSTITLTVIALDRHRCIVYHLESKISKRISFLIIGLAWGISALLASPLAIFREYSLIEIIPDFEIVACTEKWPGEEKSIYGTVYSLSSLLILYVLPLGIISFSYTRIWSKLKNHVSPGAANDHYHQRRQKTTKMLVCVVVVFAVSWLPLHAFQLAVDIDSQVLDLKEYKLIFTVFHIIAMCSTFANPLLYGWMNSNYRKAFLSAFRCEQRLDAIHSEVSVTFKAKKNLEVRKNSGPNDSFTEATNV

CCOc1c(Cl)cc(C(=O)Nc2ccc(C(=O)O)c(C)c2)cc1OC(C)C
Activity [1]: Not Active | Activity [2]: Non-Toxic | Activity [3]: Non-Toxic | Activity [4]: Non-Toxic | Activity [5]: < 25% | Activity [6]: < 25% | Activity [7]: < 25% | Activity [8]: < 25% | Activity [9]: < 25% | Activity [10]: < 25% | Activity [11]: < 25% | Activity [12]: < 25% | Activity [13]: < 25% | Activity [14]: < 25% | Activity [15]: < 25% | Activity [16]: < 25% | Activity [17]: < 25% | Activity [18]: < 25% | Activity [19]: < 25% | Activity [20]: < 25% | Activity [21]: < 25% | Activity [22]: < 25% | Activity [23]: < 25% | Activity [24]: < 25% | Activity [25]: < 25% | Activity [26]: < 25% | Activity [27]: < 25% | Activity [28]: < 25% | Activity [29]: < 25% | Activity [30]: < 25% | Activity [31]: < 25% | Activity [32]: < 25% | Activity [33]: < 25% | activity at 1 h, 10 µM [34]: ≤ 25% | Activity [35]: < 25% | Activity [36]: < 25%

Reference: ChEMBL document CHEMBL4184197 (Bioorg Med Chem, 2018)
